≈ marks a conversion by molar mass, not a printed value. Calls of active or inactive are those of the source. No cut-off for these calls is given here.
Assays:
L1210 [1] = assay: Antitumor activity against mouse L1210 cells allografted in BDF1 mouse assessed as survival at 100 mg/kg, ip administered as single dose measured on day 30 relative to vehicle-treated control; type: functional, organism-based; design: dose 100 mg/kg
Summary of the method: (§1)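 Leukemic L1210 cells were introduced into mice. Each compound was then given as a single intraperitoneal injection 24 h later. Activity is expressed as % increase in life span (ILS), with the count of 30-day survivors per group. Doses tested were 100, 200, 500 and 1000 mg/kg.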

L1210 [2] = assay: Antitumor activity against mouse L1210 cells allografted in BDF1 mouse assessed as increase in life span at 1000 mg/kg, ip administered as single dose relative to vehicle-treated control; type: functional; settings: route intraperitoneal
Summary of the method: (§2)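 Single intraperitoneal injection given 24 h after the leukemic cells were introduced, at 100, 200, 500 or 1000 mg/kg. Read-out is % increase in life span (ILS), with the count of 30-day survivors per group recorded (group sizes 7–8 mice).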

L1210 [3] = assay: Antitumor activity against mouse L1210 cells allografted in BDF1 mouse assessed as survival at 200 mg/kg, ip administered as single dose measured on day 30 relative to vehicle-treated control; type: functional, organism-based; design: dose 200 mg/kg; summary of the method: as §1
L1210 [4] = assay: Antitumor activity against mouse L1210 cells allografted in BDF1 mouse assessed as survival at 1000 mg/kg, ip administered as single dose measured on day 30 relative to vehicle-treated control; type: functional, organism-based; design: dose 1000 mg/kg; summary of the method: as §1
Vaccinia virus = assay: Antiviral activity against Vaccinia virus IHD infected in African green monkey BGM cells assessed as plaque reduction measured on day 5 by disk diffusion assay; type: functional; settings: Orthopoxvirus vaccinia, 120 h, read-out: ED50 (the source's name)
L1210 [5] = assay: Antitumor activity against mouse L1210 cells allografted in BDF1 mouse assessed as increase in life span at 100 mg/kg, ip administered as single dose relative to vehicle-treated control; type: functional; settings: route intraperitoneal; summary of the method: as §2
HeLa = assay: Cytotoxicity against human HeLa cells after 48 hrs by Coulter counter analysis; type: functional; settings: read-out: ED50 (the source's name)
Herpesviridae sp. = assay: Antiviral activity against Herpes Simplex virus HF infected in African green monkey BGM cells assessed as plaque reduction measured on day 5 by disk diffusion assay; type: functional; settings: 120 h, read-out: ED50 (the source's name)
L1210 [6] = assay: Antitumor activity against mouse L1210 cells allografted in BDF1 mouse assessed as increase in life span at 200 mg/kg, ip administered as single dose relative to vehicle-treated control; type: functional; settings: route intraperitoneal; summary of the method: as §2
L1210 [7] = assay: Antitumor activity against mouse L1210 cells allografted in BDF1 mouse assessed as increase in life span at 500 mg/kg, ip administered as single dose relative to vehicle-treated control; type: functional; settings: route intraperitoneal; summary of the method: as §2

Row | SMILES | Activity (L1210 [1]) | ILS at 1000 mg/kg (L1210 [2]) | Activity (L1210 [3]) | Activity (L1210 [4]) | EC50 (Vaccinia virus) | ILS at 100 mg/kg (L1210 [5]) | EC50 (HeLa) | EC50 (Herpesviridae sp.) | ILS at 200 mg/kg (L1210 [6]) | ILS at 500 mg/kg (L1210 [7])
1 | CCCCCCCCCCCCCCCCCCCCCC(=O)OC[C@H]1O[C@@H](n2ccc(N)nc2=O)[C@@H](O)[C@@H]1OC(=O)CCCCCCCCCCCCCCCCCCCCC | inactive | 113% | inactive | inactive | > 30000 nM | 10% | > 10 µg/mL | > 30000 nM | 27% | 
2 | CCCCCCCCCCCCCCCCCCCC(=O)OC[C@H]1O[C@@H](n2ccc(N)nc2=O)[C@@H](O)[C@@H]1OC(=O)CCCCCCCCCCCCCCCCCCC | inactive | > 205% | inactive |  | > 30000 nM | 87% | > 10 µg/mL | > 30000 nM | 39% | 
3 | CCCCCCCC(=O)OC[C@H]1O[C@@H](n2ccc(N)nc2=O)[C@@H](O)[C@@H]1OC(=O)CCCCCCC.Cl | inactive | 46% | inactive | inactive | 220 nM | -28% | 0.13 µg/mL | 2600 nM | 20% | 
4 | CCCCCCCCCCCCCCCCCC(=O)O[C@H]1[C@H](O)[C@H](n2ccc(N)nc2=O)O[C@@H]1CO | Active | -23% |  | inactive | 380 nM | > 219% | 0.13 µg/mL (≈ 0.255 µM) | 700 nM | > 228% | 
5 | CCCCCCCC/C=C\CCCCCCCC(=O)O[C@H]1[C@H](O)[C@H](n2ccc(N)nc2=O)O[C@@H]1CO |  |  | inactive |  | 730 nM |  | 0.06 µg/mL (≈ 0.118 µM) | 940 nM | 67% | 
6 | CCCC(=O)OC[C@H]1O[C@@H](n2ccc(N)nc2=O)[C@@H](O)[C@@H]1OC(=O)CCC | inactive |  | inactive |  | 1150 nM | 14% | 0.11 µg/mL (≈ 0.287 µM) | 5200 nM | 8% | 
7 | CCCCCCCCCCCCCCCCCC(=O)OC[C@H]1O[C@@H](n2ccc(N)nc2=O)[C@@H](O)[C@@H]1OC(=O)CCCCCCCCCCCCCCCCC |  | > 328% | inactive |  | > 30000 nM |  | 10 µg/mL (≈ 12.9 µM) | > 30000 nM | 124% | 
8 | Cl.Nc1ccn([C@@H]2O[C@H](CO)[C@@H](OC(=O)Cc3ccccc3)[C@@H]2O)c(=O)n1 |  |  | inactive |  | 460 nM |  | 0.11 µg/mL | 1500 nM | 8% | 
9 | C=CCCCCCCCCC(=O)O[C@H]1[C@H](O)[C@H](n2ccc(N)nc2=O)O[C@@H]1CO |  | > 52% | inactive |  | 110 nM |  | 0.05 µg/mL (≈ 0.122 µM) | 440 nM | 49% | > 191%
10 | CCCCCCCCCCC(=O)O[C@H]1[C@H](O)[C@H](n2ccc(N)nc2=O)O[C@@H]1CO |  |  |  |  | 100 nM | > 127% | 0.04 µg/mL (≈ 0.0972 µM) | 120 nM | > 125% | > 99%
11 | CCCCCCCCCCCC(=O)OC[C@H]1O[C@@H](n2ccc(N)nc2=O)[C@@H](O)[C@@H]1OC(=O)CCCCCCCCCCC |  | > 260% | Active |  | 2050 nM |  | 0.5 µg/mL (≈ 0.823 µM) | 7200 nM | > 285% | 
12 | CCCCCCCCC(=O)OC[C@H]1O[C@@H](n2ccc(N)nc2=O)[C@@H](O)[C@@H]1OC(=O)CCCCCCCC.Cl |  |  | inactive |  | 190 nM |  | 0.08 µg/mL | 520 nM | 71% | 
13 | CC(=O)OC[C@H]1O[C@@H](n2ccc(N)nc2=O)[C@@H](O)[C@@H]1OC(C)=O.Cl |  |  | inactive |  | 3200 nM |  | 0.06 µg/mL | 16000 nM | 10% | 
14 | CCCCCC(=O)OC[C@H]1O[C@@H](n2ccc(N)nc2=O)[C@@H](O)[C@@H]1OC(=O)CCCCC | inactive |  | inactive |  | 220 nM | 4% | 0.07 µg/mL (≈ 0.159 µM) | 900 nM | 11% | 
15 | CCCCCCCCCC(=O)OC[C@H]1O[C@@H](n2ccc(N)nc2=O)[C@@H](O)[C@@H]1OC(=O)CCCCCCCCC |  | -4% |  | inactive | 350 nM |  | 0.11 µg/mL (≈ 0.199 µM) | 780 nM | > 214% | > 205%
16 | C=CCCCCCCCC(=O)OC[C@H]1O[C@@H](n2ccc(N)nc2=O)[C@@H](O)[C@@H]1OC(=O)CCCCCCCC=C.Cl |  |  |  |  |  |  | 0.1 µg/mL |  |  | 
17 | CCCCCCC/C=C\C(=O)O[C@H]1[C@H](O)[C@H](n2ccc(N)nc2=O)O[C@@H]1CO.Cl |  |  | inactive |  | 110 nM |  | 0.06 µg/mL | 230 nM | 22% | 
18 | Cl.Nc1ccn([C@@H]2O[C@H](COC(=O)Cc3ccccc3)[C@@H](OC(=O)Cc3ccccc3)[C@@H]2O)c(=O)n1 |  |  | inactive |  | 2300 nM |  | 0.13 µg/mL | 1300 nM | 29% | 
19 | CCCCCCCC/C=C\CCCCCCCCCCCC(=O)OC[C@H]1O[C@@H](n2ccc(N)nc2=O)[C@@H](O)[C@@H]1OC(=O)CCCCCCCCCCC/C=C\CCCCCCCC | inactive |  | inactive |  | > 30000 nM | 58% | > 10 µg/mL | > 30000 nM | 86% | 
20 | CCCCCCCCCCCCCCCC(=O)OC[C@H]1O[C@@H](n2ccc(N)nc2=O)[C@@H](O)[C@@H]1OC(=O)CCCCCCCCCCCCCCC |  | > 237% |  |  | 30000 nM |  | > 10 µg/mL | > 30000 nM | > 255% | 
21 | CCCCCCCC/C=C/CCCCCCCC(=O)O[C@H]1[C@H](O)[C@H](n2ccc(N)nc2=O)O[C@@H]1CO |  |  |  |  | 940 nM | > 246% | 0.05 µg/mL (≈ 0.0985 µM) | 1500 nM | > 258% | 
22 | CCCCCCCCCCCCCC(=O)OC[C@H]1O[C@@H](n2ccc(N)nc2=O)[C@@H](O)[C@@H]1OC(=O)CCCCCCCCCCCCC |  | -12% | Active | inactive | 5700 nM | > 255% | 1.4 µg/mL (≈ 2.11 µM) | 10000 nM | > 240% | > 105%
23 | CCCCCCCCC(=O)O[C@H]1[C@H](O)[C@H](n2ccc(N)nc2=O)O[C@@H]1CO |  | > 142% | inactive |  | 100 nM |  | 0.05 µg/mL (≈ 0.13 µM) | 300 nM | 59% | > 189%
